# Data reported in ChEMBL document CHEMBL1147099, “In vitro and in vivo antibacterial activities of heteroaryl isothiazolones against resistant gram-positive pathogens” (Antimicrob Agents Chemother, 2007).
# How the values were obtained:
# Staphylococcus aureus [1] = test: Effect on cellular viability of methicillin-sensitive Staphylococcus aureus ATCC 29213 by measuring the time required for recovery at 10 times MIC after 1 hr; format: functional
# How it was run: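 S. aureus in log phase, approximately 2–4 × 10^7 CFU/ml in CAMHB, was exposed to 10× MIC for 1 h at 35 to 37°C with shaking, then diluted 1:1,000 into prewarmed CAMHB. Viable counts were taken hourly for 4 to 8 h. PAE = T − C, the time to a 1-log10 rise, treated versus untreated. Mean of two independent experiments.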
# Haemophilus influenzae = test: Antibacterial activity against Haemophilus influenzae after 24 hrs by broth microdilution method; format: functional
# How it was run: (§1)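 CLSI broth microdilution in cation-adjusted Mueller-Hinton II broth, final inoculum about 5 × 10^5 CFU/ml for most strains; streptococci supplemented with 2–5% lysed horse blood, H. influenzae in Haemophilus test medium. Aerobic incubation at 35–37°C for 24 h; MIC = lowest concentration with no visible growth.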
# Moraxella catarrhalis = test: Antibacterial activity against Moraxella catarrhalis after 24 hrs by broth microdilution method; format: functional; how it was run: as §1
# Acinetobacter baumannii = test: Antibacterial activity against Acinetobacter baumannii after 24 hrs by broth microdilution method; format: functional; how it was run: as §1
# Enterobacter sp. = test: Antibacterial activity against Enterobacter sp.; format: functional
# How it was run: (§2)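 Aerobic isolates run by CLSI broth microdilution in cation-adjusted Mueller-Hinton II broth (streptococci plus 2–5% lysed horse blood), about 5 × 10^5 CFU/ml final; 24 h at 35–37°C aerobically; MIC read as lowest concentration without visible growth.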
# Escherichia coli = test: Antibacterial activity against Escherichia coli after 24 hrs by broth microdilution method; format: functional; how it was run: as §1
# Pseudomonas aeruginosa = test: Antibacterial activity against Pseudomonas aeruginosa after 24 hrs by broth microdilution method; format: functional; how it was run: as §1
# Klebsiella pneumoniae = test: Antibacterial activity against Klebsiella pneumoniae; format: functional; how it was run: as §2
# Staphylococcus aureus [2] = test: Antibacterial activity against methicillin-susceptible Staphylococcus aureus after 24 hrs by broth microdilution method; format: functional
# How it was run: (§3)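 Broth microdilution per CLSI in cation-adjusted Mueller-Hinton II broth, final inoculum approximately 5 × 10^5 CFU/ml. Plates were incubated aerobically at 35 to 37°C for 24 h. MIC was the lowest concentration giving no visible growth. Reserpine, where used, was at a final concentration of 20 μg/ml.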
# Streptococcus pyogenes = test: Antibacterial activity against Streptococcus pyogenes; format: functional; how it was run: as §2
# Neisseria gonorrhoeae = test: Antibacterial activity against Neisseria gonorrhoeae after 24 hrs by broth microdilution method; format: functional; how it was run: as §1
# Streptococcus viridans = test: Antibacterial activity against Streptococcus viridans after 24 hrs by broth microdilution method; format: functional; how it was run: as §1
# Enterococcus faecalis = test: Antibacterial activity against Enterococcus faecalis; format: functional; how it was run: as §2
# Streptococcus pneumoniae = test: Antibacterial activity against Streptococcus pneumoniae by agar dilution method; format: functional
# Enterococcus faecium = test: Antibacterial activity against Enterococcus faecium; format: functional; how it was run: as §2
# [3] = tested on: Mycoplasmoides pneumoniae; test: Antibacterial activity against Mycoplasma pneumoniae after 24 hrs by broth microdilution method; format: functional
# Staphylococcus aureus [4] = test: Antibacterial activity against methicillin-resistant Staphylococcus aureus after 24 hrs by broth microdilution method; format: functional; how it was run: as §3
# Neisseria meningitidis = test: Antibacterial activity against Neisseria meningitidis after 24 hrs by broth microdilution method; format: functional; how it was run: as §1
# Legionella pneumophila = test: Antibacterial activity against Legionella pneumophila after 24 hrs by broth microdilution method; format: functional
# [5] = AUC (0-24 hrs) in mouse at 50 mg/kg, sc; format: ADME, organism-based; parameters: time < 24 hr, dose 50 mg/kg, route subcutaneous; settings: plasma
# How it was run: (§4)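 Fasted mice given one subcutaneous dose (20 or 50 mg/kg); blood taken from groups of three at 0.08, 0.25, 0.5, 1, 2, 4, 8, 24 h. Plasma protein-precipitated with cold acetonitrile plus internal standard, LC-MS/MS (C8, positive ESI, SRM); calibration 5–15,000 ng/ml. Noncompartmental analysis of mean concentrations; AUC to last quantifiable point by linear trapezoidal rule.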
# [6] = AUC (0-24 hrs) in mouse at 20 mg/kg, sc; format: ADME, organism-based; parameters: time < 24 hr, dose 20 mg/kg, route subcutaneous; settings: plasma; how it was run: as §4
# Staphylococcus aureus [7] = test: Antibacterial activity against ethidium bromide-resistant Staphylococcus aureus Mu50 in presence of 20 ug/ml reserpine after 24 hrs by broth microdilution method; format: functional; settings: Mu50, 24 h; how it was run: as §3
# Staphylococcus aureus [8] = test: Antibacterial activity against ethidium bromide-resistant Staphylococcus aureus Mu50 after 24 hrs by broth microdilution method; format: functional; settings: Mu50, 24 h; how it was run: as §3
# [9] = Tmax in mouse at 20 mg/kg, sc; format: ADME, organism-based; parameters: dose 20 mg/kg, route subcutaneous; settings: in vivo; how it was run: as §4
# Staphylococcus aureus [10] = test: Antibacterial activity against […] Staphylococcus aureus ATCC 29213 in presence of 20 ug/ml reserpine after 24 hrs by broth microdilution method; format: functional; settings: ATCC 29213, 24 h; how it was run: as §3
# Staphylococcus aureus [11] = test: microbe, parasite or virus in culture; settings: Mu50
# Staphylococcus aureus [12] = test: Antibacterial activity against ethidium bromide-resistant Staphylococcus aureus BSA643 after 24 hrs by broth microdilution method; format: functional; settings: BSA643, 24 h; how it was run: as §3
# [13] = Cmax in mouse at 50 mg/kg, sc; format: ADME, organism-based; parameters: dose 50 mg/kg, route subcutaneous; settings: in vivo; how it was run: as §4
# Staphylococcus aureus [14] = test: Antibacterial activity against […] Staphylococcus aureus ATCC 29213 after 24 hrs by broth microdilution method; format: functional; settings: ATCC 29213, 24 h; how it was run: as §3
# [15] = Cmax in mouse at 20 mg/kg, sc; format: ADME, organism-based; parameters: dose 20 mg/kg, route subcutaneous; settings: in vivo; how it was run: as §4
# Staphylococcus aureus [16] = test: Antibacterial activity against ethidium bromide-resistant Staphylococcus aureus BSA678 after 24 hrs by broth microdilution method; format: functional; settings: BSA678, 24 h; how it was run: as §3
# [17] = Tmax in mouse at 50 mg/kg, sc; format: ADME, organism-based; parameters: dose 50 mg/kg, route subcutaneous; settings: in vivo; how it was run: as §4
# Clostridioides difficile = test: Antibacterial activity against Clostridium difficile by agar dilution method; format: functional
# How it was run: (§5)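 Anaerobes by CLSI agar dilution on brucella agar with hemin, vitamin K and 5% laked sheep blood; inoculum from 24-h enriched blood agar colonies resuspended in brucella broth to 0.5 McFarland. Plates incubated anaerobically at 35–37°C for 48 h.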
# Cutibacterium acnes = test: Antibacterial activity against Propionibacterium acnes; format: functional; how it was run: as §5
# Bacteroides fragilis = test: Antibacterial activity against Bacteroides fragilis by agar dilution method; format: functional; how it was run: as §5
# Peptostreptococcus sp. = test: Antibacterial activity against Peptostreptococcus sp. by agar dilution method; format: functional; how it was run: as §5
Structure (SMILES),MIC50 (Haemophilus influenzae) [µg/mL],MIC90 (Haemophilus influenzae) [µg/mL],MIC50 (Moraxella catarrhalis) [µg/mL],MIC90 (Moraxella catarrhalis) [µg/mL],MIC50 (Acinetobacter baumannii) [µg/mL],MIC90 (Acinetobacter baumannii) [µg/mL],MIC50 (Enterobacter sp.) [µg/mL],MIC90 (Enterobacter sp.) [µg/mL],MIC50 (Escherichia coli) [µg/mL],MIC90 (Escherichia coli) [µg/mL],MIC50 (Pseudomonas aeruginosa) [µg/mL],MIC90 (Pseudomonas aeruginosa) [µg/mL],MIC50 (Klebsiella pneumoniae) [µg/mL],MIC90 (Klebsiella pneumoniae) [µg/mL],MIC50 (Neisseria gonorrhoeae) [µg/mL],MIC90 (Neisseria gonorrhoeae) [µg/mL],also measured
CCN1CC(C(=O)O)C(=O)c2cc(F)c(N3CCNCC3)cc21 (stereo unspecified),,,,,,,,,,,,,,,,,Post anitbiotic effect (Staphylococcus aureus [1]): 1.6 h
CC1(C)S[C@@H]2[C@H](NC(=O)[C@H](N)c3ccccc3)C(=O)N2[C@H]1C(=O)O [AMPICILLIN],> 16,> 16,4,8,16,> 32,> 32,> 32,4,> 32,> 32,> 32,> 32,> 32,,,
CC[C@H]1OC(=O)[C@H](C)[C@@H](O[C@H]2C[C@@](C)(OC)[C@@H](O)[C@H](C)O2)[C@H](C)[C@@H](O[C@@H]2O[C@H](C)C[C@H](N(C)C)[C@H]2O)[C@](C)(O)C[C@@H](C)CN(C)[C@H](C)[C@@H](O)[C@]1(C)O [AZITHROMYCIN],0.5,2,0.015,0.03,,,,,,,,,,,0.06,0.12,MIC50 (Staphylococcus aureus [2]): 1 µg/mL; MIC90 (Staphylococcus aureus [2]): > 8 µg/mL; MIC50 (Streptococcus pyogenes): 0.12 µg/mL; MIC90 (Streptococcus pyogenes): > 8 µg/mL; MIC50 (Streptococcus viridans): 1 µg/mL; MIC90 (Streptococcus viridans): 4 µg/mL; MIC50 (Enterococcus faecalis): 4 µg/mL; MIC90 (Enterococcus faecalis): > 16 µg/mL; MIC50 (Streptococcus pneumoniae): 4 µg/mL; MIC90 (Streptococcus pneumoniae): > 8 µg/mL; MIC50 (Enterococcus faecium): > 16 µg/mL; MIC90 (Enterococcus faecium): > 16 µg/mL; MIC [3]: ≤ 0.004 µg/mL; MIC50 (Staphylococcus aureus [4]): > 8 µg/mL; MIC50 (Neisseria meningitidis): 0.5 µg/mL; MIC90 (Neisseria meningitidis): 1 µg/mL; MIC (Legionella pneumophila): 0.12 µg/mL
CO/N=C(\C(=O)N[C@@H]1C(=O)N2C(C(=O)[O-])=C(C[N+]3(C)CCCC3)CS[C@H]12)c1csc(N)n1 [CEFEPIME],,,,,2,32,0.06,4,,,,,0.5,32,,,
CC(C)(O/N=C(\C(=O)N[C@@H]1C(=O)N2C(C(=O)[O-])=C(C[n+]3ccccc3)CS[C@H]12)c1csc(N)n1)C(=O)O [CEFTAZIDIME],,,,,4,> 32,0.5,> 32,0.25,0.5,2,32,32,> 32,,,
CO/N=C(\C(=O)N[C@@H]1C(=O)N2C(C(=O)O)=C(CSc3nc(=O)c(O)nn3C)CS[C@H]12)c1csc(N)n1 [CEFTRIAXONE],< 0.008,0.015,0.5,1,8,> 64,0.12,> 64,0.06,0.06,64,> 64,16,32,0.004,0.03,MIC50 (Streptococcus pyogenes): 0.03 µg/mL; MIC90 (Streptococcus pyogenes): 0.03 µg/mL; MIC50 (Streptococcus viridans): 0.12 µg/mL; MIC90 (Streptococcus viridans): 1 µg/mL; MIC50 (Streptococcus pneumoniae): 0.12 µg/mL; MIC90 (Streptococcus pneumoniae): > 2 µg/mL
O=C(O)c1cn(C2CC2)c2cc(N3CCNCC3)c(F)cc2c1=O [CIPROFLOXACIN],,,,,,,,,,,,,,,0.004,0.008,AUC(0-t) at 24 h [5]: 14400 ng·h/mL; AUC(0-t) at 24 h [6]: 5950 ng·h/mL; MIC (Staphylococcus aureus [7]): 32 µg/mL; MIC (Staphylococcus aureus [8]): 32 µg/mL; Tmax [9]: 30 min; MIC (Staphylococcus aureus [10]): 0.25 µg/mL; MIC (Staphylococcus aureus [11]): > 64 µg/mL; MIC (Staphylococcus aureus [12]): 128 µg/mL; Cmax [13]: 7720 ng/mL; MIC (Staphylococcus aureus [14]): 0.25 µg/mL; Cmax [15]: 3360 ng/mL; MIC (Staphylococcus aureus [16]): > 64 µg/mL; Tmax [17]: 30 min
CCC[C@@H]1C[C@@H](C(=O)N[C@@H]([C@H]2O[C@H](SC)[C@H](O)[C@@H](O)[C@H]2O)[C@H](C)Cl)N(C)C1 [CLINDAMYCIN],,,,,,,,,,,,,,,,,MIC50 (Clostridioides difficile): 2 µg/mL; MIC90 (Clostridioides difficile): > 32 µg/mL; MIC50 (Cutibacterium acnes): 0.06 µg/mL; MIC90 (Cutibacterium acnes): 0.06 µg/mL; MIC50 (Bacteroides fragilis): 1 µg/mL; MIC90 (Bacteroides fragilis): 4 µg/mL; MIC50 (Peptostreptococcus sp.): 0.25 µg/mL; MIC90 (Peptostreptococcus sp.): 1 µg/mL
C[C@H]1c2cccc(O)c2C(=O)C2=C(O)[C@]3(O)C(=O)C(C(N)=O)=C(O)[C@@H](N(C)C)[C@@H]3[C@@H](O)[C@@H]21.O [DOXYCYCLINE],,,,,,,,,,,,,,,,,MIC [3]: 0.25 µg/mL; MIC (Legionella pneumophila): 1 µg/mL
